Experimental findings from ChEMBL document CHEMBL1154598, “7-Hydroxy-benzopyran-4-one derivatives: a novel pharmacophore of peroxisome proliferator-activated receptor alpha and -gamma (PPARalpha and gamma) dual agonists” (J Med Chem, 2009) are described below.

The nature of data set [1]: Cytotoxicity against HEK293 cells assessed as viable cells at 0.1 uM after 48 hrs by aqueous one solution cell proliferation assay relative to control. The data set is classed as cell-based. Conditions: human, read-out: Activity. Put shortly:
(§1)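 HEK293 cells were seeded overnight, then exposed to 0–100 μM compound for 48 h at 37 °C in 5% CO₂. MTS reagent was added for a further 2 h and absorbance read at 490 nm. Viability is given as % relative to DMSO vehicle control. Two experiments, each in quadruplicate.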

The next data set concerns HEK293. The data set can be described thus: Cytotoxicity against HEK293 cells assessed as decrease in viable cells at 50 uM after 48 hrs by aqueous one solution cell proliferation assay relative to control. It is filed as cell-based. Conditions: human, hek293, 48 h. Put shortly:
as §1

The target in data set [2] is T1, Peroxisome proliferator-activated receptor alpha (Homo sapiens) (UniProt Q07869).
T1 sequence (whole entry): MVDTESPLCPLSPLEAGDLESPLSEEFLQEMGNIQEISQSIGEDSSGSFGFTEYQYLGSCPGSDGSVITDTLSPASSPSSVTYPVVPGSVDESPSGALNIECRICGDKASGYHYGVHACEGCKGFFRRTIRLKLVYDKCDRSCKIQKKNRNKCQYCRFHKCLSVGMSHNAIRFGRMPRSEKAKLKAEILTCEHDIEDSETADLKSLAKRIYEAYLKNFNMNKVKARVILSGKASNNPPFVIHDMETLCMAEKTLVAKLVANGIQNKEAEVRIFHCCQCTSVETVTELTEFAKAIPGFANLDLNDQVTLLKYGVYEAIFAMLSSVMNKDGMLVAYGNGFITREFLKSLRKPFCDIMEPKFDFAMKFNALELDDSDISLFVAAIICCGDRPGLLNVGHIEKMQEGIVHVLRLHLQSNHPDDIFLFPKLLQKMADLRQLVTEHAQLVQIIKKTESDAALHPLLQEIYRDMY
Briefly: Agonist activity at human PPARalpha expressed in HEK293 cells co-transfected with PPRE assessed as beta-galactosidase signal at 25 uM after 48 hrs by reporter gene assay relative to control. The data set is classed as functional, cell-based. Put shortly:
(§2)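 Human PPARα transactivation in HEK293 cells grown in DMEM/F-12 with 10% heat-inactivated FBS. Cells were transfected with FuGENE 6 using a PPRE-luciferase reporter, pBI-G-hPPARα and a β-galactosidase control plasmid. After 24 h they were replated at 5 × 10⁴ cells/well, attached overnight, then dosed for 48 h with 0.1% DMSO as vehicle. Luciferase was normalized to β-gal and expressed as fold over vehicle. Two experiments, each in triplicate.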

Data set [3] addresses T2, Peroxisome proliferator-activated receptor gamma (Homo sapiens) (UniProt P37231).
T2 sequence (whole entry): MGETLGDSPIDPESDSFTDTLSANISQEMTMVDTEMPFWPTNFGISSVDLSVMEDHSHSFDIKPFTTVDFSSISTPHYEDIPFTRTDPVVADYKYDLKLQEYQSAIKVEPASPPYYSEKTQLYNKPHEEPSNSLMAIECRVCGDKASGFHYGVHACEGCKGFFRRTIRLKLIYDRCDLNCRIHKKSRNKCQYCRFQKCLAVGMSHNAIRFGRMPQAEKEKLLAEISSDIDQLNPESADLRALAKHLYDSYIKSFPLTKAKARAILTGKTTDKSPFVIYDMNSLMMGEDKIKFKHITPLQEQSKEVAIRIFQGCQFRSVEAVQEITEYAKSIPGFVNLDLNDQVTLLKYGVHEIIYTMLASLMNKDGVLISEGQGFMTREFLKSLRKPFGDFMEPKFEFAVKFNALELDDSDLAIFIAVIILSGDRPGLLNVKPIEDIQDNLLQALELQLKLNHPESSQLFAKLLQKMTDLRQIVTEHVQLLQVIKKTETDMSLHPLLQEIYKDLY
Briefly: Agonist activity at PPARgamma expressed in mouse RAW264.7 cells assessed as beta-galactosidase signal at 10 uM by reporter gene assay relative to control. The data set is classed as functional, cell-based.

Data set [4] addresses T1, Peroxisome proliferator-activated receptor alpha (Homo sapiens). The data set can be described thus: Agonist activity at human PPARalpha expressed in HEK293 cells co-transfected with PPRE assessed as beta-galactosidase signal at 40 uM after 48 hrs by reporter gene assay relative to control. It is filed as functional, cell-based. Put shortly:
as §2

In data set [5] the target is T2, Peroxisome proliferator-activated receptor gamma (Homo sapiens). Briefly: Agonist activity at human PPARgamma expressed in HEK293 cells co-transfected with PPRE assessed as beta-galactosidase signal at 25 uM after 48 hrs by reporter gene assay relative to control. The data set is classed as functional, cell-based. Put shortly: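 HEK293 cells were transfected with FuGENE 6 using a PPRE-luciferase reporter, pSG5-hPPARγ1 and a β-galactosidase control plasmid. After 24 h they were replated at 5 × 10⁴ cells/well, attached overnight, then treated for 48 h with 0.1% DMSO as vehicle. Luciferase was read, normalized to the β-gal signal and reported as fold activation over vehicle. Mean of two experiments in triplicate.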

Data set [6] has as its target T3, Peroxisome proliferator-activated receptor gamma (Homo sapiens, UniProt P37231).
T3 sequence (P37231 whole entry): T2 sequence (whole entry)
The data set can be described thus: Agonist activity at human PPARgamma assessed as luciferase activity by transactivation assay. The data set is classed as functional. Put shortly:
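Transiently transfected HEK293 (PPRE-luciferase reporter plus pSG5-hPPARγ1 and β-gal control), compound exposure 48 h. EC50 is the ligand concentration giving half-maximal fold induction of β-gal-normalized luciferase, fitted by nonlinear regression. Means of three experiments.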

The nature of data set [7]: Cytotoxicity against HEK293 cells assessed as viable cells at 10 uM after 48 hrs by aqueous one solution cell proliferation assay relative to control. The data set is classed as cell-based. Conditions: human, read-out: Activity. In a few lines:
as §1

A short description of data set [8]: Cytotoxicity against HEK293 cells assessed as viable cells at 50 uM after 48 hrs by aqueous one solution cell proliferation assay relative to control. It is filed as cell-based. Conditions: human, read-out: Activity. Put shortly:
as §1

For data set [9], the target named is T4, Peroxisome proliferator-activated receptor alpha (Homo sapiens, UniProt Q07869).
T4 sequence (Q07869 whole entry): T1 sequence (whole entry)
Briefly: Agonist activity at human PPARalpha assessed as luciferase activity by transactivation assay. It is filed as functional.

A short description of data set [10]: Cytotoxicity against HEK293 cells assessed as viable cells at 100 uM after 48 hrs by aqueous one solution cell proliferation assay relative to control. The data set is classed as cell-based. The following applies: human, read-out: Activity. In a few lines:
as §1

pEC50: −log10 of the molar value. A value given as a limit tells only on which side of the number the result lay.

As for `CC(C)OC(=O)C(C)(C)Oc1ccc(C(=O)c2ccc(Cl)cc2)cc1` [FENOFIBRATE], the viability at 48 h, 0.1 µM in data set [1] was > 90%. For the same molecule, the Activity in the data set on HEK293 is on record as 38%.
Consider `O=c1cc(-c2ccc(O)cc2)oc2cc(O)cc(O)c12`, for which the fold change (FC) amounted to 2 in data set [2], 8.13 in data set [3], 2.3 in [4] and 5.4 in data set [5].
For the molecule `O=c1c(-c2ccc3c(c2)OCO3)coc2cc(O)ccc12` [PSEUDOBAPTOGENIN], the fold change (FC) in data set [2] stood at 5.6; in data set [4] it was 11.7; in [5], 38.5. Further, the pEC50 in [6] is 4.57; in [9], 5.05. Moreover, the viability at 48 h, 10 µM in data set [7] is > 90%. Also, the viability at 48 h, 50 µM in data set [8] was > 67%. For the same molecule, in [10], the viability at 48 h, 100 µM was > 60%.
Consider `COc1cccc(-c2coc3cc(O)ccc3c2=O)c1`, for which the results for the fold change (FC) in data set [2], in [4] and in [5] were 16.5, 43 and 57.5, respectively. Moreover, the pEC50 in data set [6] is 4.65; in [9], 4.64. Further, the viability at 48 h, 10 µM in [7] was > 90%. Moreover, the viability at 48 h, 50 µM in [8] is > 67%. Further, the viability at 48 h, 100 µM in [10] is > 60%.
`COc1cc(OC)cc(-c2coc3cc(O)ccc3c2=O)c1`: the figures for the fold change (FC) in [2], in [4] and in data set [5] were 4.8, 25.3 and 116, respectively. Besides, the results for the pEC50 in data set [6] and in [9] were 4.72 and 4.61, respectively. Moreover, the viability at 48 h, 10 µM in data set [7] is > 80%. In data set [8], the viability at 48 h, 50 µM was > 67%.
For `O=c1cc(-c2ccccc2)oc2cc(O)cc(O)c12`, the fold change (FC) in data set [2] stood at 3.4; in [3], 5.6; in [4], 5.3; in [5], 4.
Consider `O=c1c(O)c(-c2ccc(O)cc2)oc2cc(O)cc(O)c12`, for which the fold change (FC) was 1.8 in data set [2], 7.6 in data set [3], 2.6 in data set [4] and 3.5 in data set [5].
